# Measured values: ChEMBL document CHEMBL1811814, “Synthesis and evaluation of indole, pyrazole, chromone and pyrimidine based conjugates for tumor growth inhibitory activities--development of highly efficacious cytotoxic agents” (Eur J Med Chem, 2010)
# How the values were obtained:
# Format in all cases: functional
# Parameters in all cases: scale not given: the % may be the effect or the level left
# BT-549 = experiment: Growth inhibition of human BT549 cells assessed tumor cell growth at 10^-5 M
# In short: (§1)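 NCI 60-human-tumor-cell-line panel screen. Each compound was tested at a single concentration of 10^-5 M, and percent growth of tumor cells was recorded for each cell line. Growth inhibition was expressed from these percent-growth values.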
# NCI-H522 = experiment: Growth inhibition of human NCI-H522 cells assessed tumor cell growth at 10^-5 M; in short: as §1
# MDA-MB-468 = experiment: Growth inhibition of human MDA-MB-468 cells assessed tumor cell growth at 10^-5 M; in short: as §1
# RXF 393 = experiment: Growth inhibition of human RXF393 cells assessed tumor cell growth at 10^-5 M; in short: as §1
# SF-268 = experiment: Growth inhibition of human SF268 cells assessed tumor cell growth at 10^-5 M; in short: as §1
# A549 = experiment: Growth inhibition of human A549 cells assessed tumor cell growth at 10^-5 M; in short: as §1
# M14 = experiment: Growth inhibition of human M14 cells assessed tumor cell growth at 10^-5 M; in short: as §1
# A498 = experiment: Growth inhibition of human A498 cells assessed tumor cell growth at 10^-5 M; in short: as §1
# SK-MEL-28 = experiment: Growth inhibition of human SK-MEL-28 cells assessed tumor cell growth at 10^-5 M; in short: as §1
# UACC-257 = experiment: Growth inhibition of human UACC257 cells assessed tumor cell growth at 10^-5 M
# In short: (§2)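 Single-dose screen at 10^-5 M across the 60 human tumor cell line panel, run to NCI standards. The value is the percent growth of each cell line in the presence of compound. Compounds active at this dose moved on to five-concentration testing (10^-4 to 10^-8 M).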
# [1] = Growth inhibition of human […] cells assessed tumor cell growth at 10^-5 M; in short: as §1
# HL-60(TB) = experiment: Growth inhibition of human HL-60(TB) cells assessed tumor cell growth at 10^-5 M
# In short: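 HL-60(TB), part of the 60-line panel, tested at a single concentration of 10^-5 M. The read-out is percent tumor cell growth relative to untreated growth.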
# COLO 205 = experiment: Growth inhibition of human COLO205 cells assessed tumor cell growth at 10^-5 M; in short: as §1
# SW-620 = experiment: Growth inhibition of human SW620 cells assessed tumor cell growth at 10^-5 M; in short: as §2
# KM12 = experiment: Growth inhibition of human KM12 cells assessed tumor cell growth at 10^-5 M; in short: as §1
# HT-29 = experiment: Growth inhibition of human HT-29 cells assessed tumor cell growth at 10^-5 M; in short: as §1
# U-251 = experiment: Growth inhibition of human U251 cells assessed tumor cell growth at 10^-5 M; in short: as §2
# PC-3 = experiment: Growth inhibition of human PC3 cells assessed tumor cell growth at 10^-5 M; in short: as §1
# CAKI-1 = experiment: Growth inhibition of human Caki1 cells assessed tumor cell growth at 10^-5 M; in short: as §1
# HCT-116 = experiment: Growth inhibition of human HCT116 cells assessed tumor cell growth at 10^-5 M; in short: as §1
# DU-145 = experiment: Growth inhibition of human DU145 cells assessed tumor cell growth at 10^-5 M; in short: as §1
# SF-539 = experiment: Growth inhibition of human SF539 cells assessed tumor cell growth at 10^-5 M; in short: as §1
# Malme-3M = experiment: Growth inhibition of human MALME-3M cells assessed tumor cell growth at 10^-5 M; in short: as §1
# SK-OV-3 = experiment: Growth inhibition of human SKOV3 cells assessed tumor cell growth at 10^-5 M; in short: as §1
# CCRF-CEM = experiment: Growth inhibition of human CCRF-CEM cells assessed tumor cell growth at 10^-5 M; in short: as §1
# HOP-62 = experiment: Growth inhibition of human HOP62 cells assessed tumor cell growth at 10^-5 M; in short: as §1
# 786-0 = experiment: Growth inhibition of human 786-0 cells assessed tumor cell growth at 10^-5 M; in short: as §1
# UACC-62 = experiment: Growth inhibition of human UACC62 cells assessed tumor cell growth at 10^-5 M; in short: as §2
# IGROV-1 = experiment: Growth inhibition of human IGROV1 cells assessed tumor cell growth at 10^-5 M; in short: as §1
# NCI-H322M = experiment: Growth inhibition of human NCI-H322M cells assessed tumor cell growth at 10^-5 M; in short: as §1
# HCT-15 = experiment: Growth inhibition of human HCT15 cells assessed tumor cell growth at 10^-5 M; in short: as §1
# OVCAR-4 = experiment: Growth inhibition of human OVCAR4 cells assessed tumor cell growth at 10^-5 M; in short: as §1
# EKVX = experiment: Growth inhibition of human EKVX cells assessed tumor cell growth at 10^-5 M; in short: as §1
# LOX IMVI = experiment: Growth inhibition of human LOXIMVI cells assessed tumor cell growth at 10^-5 M; in short: as §1
# K562 = experiment: Growth inhibition of human K562 cells assessed tumor cell growth at 10^-5 M; in short: as §1
# UO-31 = experiment: Growth inhibition of human UO31 cells assessed tumor cell growth at 10^-5 M; in short: as §2
# SR = experiment: Growth inhibition of human SR cells assessed tumor cell growth at 10^-5 M; in short: as §2
# OVCAR-3 = experiment: Growth inhibition of human OVCAR3 cells assessed tumor cell growth at 10^-5 M; in short: as §1
# SNB-75 = experiment: Growth inhibition of human SNB75 cells assessed tumor cell growth at 10^-5 M; in short: as §2
# SF-295 = experiment: Growth inhibition of human SF295 cells assessed tumor cell growth at 10^-5 M; in short: as §1
# MDA-MB-435 = experiment: Growth inhibition of human MDA-MB-435 cells assessed tumor cell growth at 10^-5 M; in short: as §1
# SK-MEL-2 = experiment: Growth inhibition of human SK-MEL-2 cells assessed tumor cell growth at 10^-5 M; in short: as §1
# SN12C = experiment: Growth inhibition of human SN12C cells assessed tumor cell growth at 10^-5 M; in short: as §1
# MOLT-4 = experiment: Growth inhibition of human MOLT4 cells assessed tumor cell growth at 10^-5 M; in short: as §1
# ACHN = experiment: Growth inhibition of human ACHN cells assessed tumor cell growth at 10^-5 M; in short: as §1
# T47D = experiment: Growth inhibition of human T47D cells assessed tumor cell growth at 10^-5 M; in short: as §2
# SK-MEL-5 = experiment: Growth inhibition of human SK-MEL-5 cells assessed tumor cell growth at 10^-5 M; in short: as §1
# NCI/ADR-RES = experiment: Growth inhibition of human NCI/ADR-RES cells assessed tumor cell growth at 10^-5 M; in short: as §1
# HOP-92 = experiment: Growth inhibition of human HOP92 cells assessed tumor cell growth at 10^-5 M; in short: as §1
# OVCAR-8 = experiment: Growth inhibition of human OVCAR8 cells assessed tumor cell growth at 10^-5 M; in short: as §1
# [2] = Growth inhibition of human Hs 578T cells assessed tumor cell growth at 10^-5 M; in short: as §1
# TK-10 = experiment: Growth inhibition of human TK10 cells assessed tumor cell growth at 10^-5 M; in short: as §2
# NCI-H226 = experiment: Growth inhibition of human NCI-H226 cells assessed tumor cell growth at 10^-5 M; in short: as §1
# MCF7 = experiment: Growth inhibition of human MCF7 cells assessed tumor cell growth at 10^-5 M; in short: as §1
# MDA-MB-231 = experiment: Growth inhibition of human MDA-MB-231 cells assessed tumor cell growth at 10^-5 M; in short: as §1
# NCI-H23 = experiment: Growth inhibition of human NCI-H23 cells assessed tumor cell growth at 10^-5 M; in short: as §1
# OVCAR-5 = experiment: Growth inhibition of human OVCAR5 cells assessed tumor cell growth at 10^-5 M; in short: as §1
# HCC 2998 = experiment: Growth inhibition of human HCC2998 cells assessed tumor cell growth at 10^-5 M; in short: as §1
# NCI-H460 = experiment: Growth inhibition of human NCI-H460 cells assessed tumor cell growth at 10^-5 M; in short: as §1
# SNB-19 = experiment: Growth inhibition of human SNB19 cells assessed tumor cell growth at 10^-5 M; in short: as §2
compound,measurement,setting,value
O=C1/C(=C\c2cn(C(=O)c3ccccc3)c3ccccc23)c2ccccc2N1c1c(Cl)cccc1Cl,Activity,BT-549,106.5%
same,Activity,NCI-H522,90.9%
same,Activity,MDA-MB-468,97.7%
same,Activity,RXF 393,150.7%
same,Activity,SF-268,99.9%
same,Activity,A549,110%
same,Activity,M14,104.2%
same,Activity,A498,102.8%
same,Activity,SK-MEL-28,113.4%
same,Activity,UACC-257,123.3%
same,Activity,[1],100.6%
same,Activity,HL-60(TB),102.5%
same,Activity,COLO 205,122.5%
same,Activity,SW-620,104.6%
same,Activity,KM12,111.3%
same,Activity,HT-29,103.4%
same,Activity,U-251,88.4%
same,Activity,PC-3,71.8%
same,Activity,CAKI-1,86.4%
same,Activity,HCT-116,94%
same,Activity,DU-145,119.5%
same,Activity,SF-539,104%
same,Activity,Malme-3M,106%
same,Activity,SK-OV-3,111.6%
same,Activity,CCRF-CEM,111.2%
same,Activity,HOP-62,94.2%
same,Activity,786-0,90.7%
same,Activity,UACC-62,95.4%
same,Activity,IGROV-1,99.2%
same,Activity,NCI-H322M,111.9%
same,Activity,HCT-15,66.3%
same,Activity,OVCAR-4,99.5%
same,Activity,EKVX,97.7%
same,Activity,LOX IMVI,97.6%
same,Activity,K562,114.6%
same,Activity,UO-31,76.9%
same,Activity,SR,99.5%
same,Activity,OVCAR-3,116.1%
same,Activity,SNB-75,82.2%
same,Activity,SF-295,126.6%
same,Activity,MDA-MB-435,115.5%
same,Activity,SK-MEL-2,102.9%
same,Activity,SN12C,89.5%
same,Activity,MOLT-4,89.6%
same,Activity,ACHN,97.6%
same,Activity,T47D,92.4%
same,Activity,SK-MEL-5,107.1%
same,Activity,NCI/ADR-RES,99.7%
same,Activity,HOP-92,79.8%
same,Activity,OVCAR-8,113.1%
same,Activity,[2],107.3%
same,Activity,TK-10,118.8%
same,Activity,NCI-H226,94.8%
same,Activity,MCF7,95.7%
same,Activity,MDA-MB-231,103.3%
same,Activity,NCI-H23,97.2%
same,Activity,OVCAR-5,94.2%
same,Activity,HCC 2998,101.6%
same,Activity,NCI-H460,111.1%
CC1=NN(c2cccc(Cl)c2)C(=O)/C1=C\c1ccccn1,Activity,BT-549,111.06%
same,Activity,NCI-H522,104.42%
same,Activity,MDA-MB-468,116.6%
same,Activity,RXF 393,114.31%
same,Activity,SF-268,100.43%
same,Activity,A549,116.18%
same,Activity,M14,80.87%
same,Activity,A498,111.6%
same,Activity,SK-MEL-28,128.95%
same,Activity,UACC-257,115.54%
same,Activity,[1],96.65%
same,Activity,HL-60(TB),113.01%
same,Activity,COLO 205,112.21%
same,Activity,SW-620,116.97%
same,Activity,KM12,111.47%
same,Activity,HT-29,114.19%
same,Activity,U-251,115.89%
same,Activity,PC-3,113.15%
same,Activity,CAKI-1,98.46%
same,Activity,HCT-116,88.7%
same,Activity,DU-145,120.58%
same,Activity,SNB-19,111.92%
same,Activity,SF-539,115.91%
same,Activity,Malme-3M,121.3%
same,Activity,SK-OV-3,113.71%
same,Activity,CCRF-CEM,32.58%
same,Activity,HOP-62,107.34%
same,Activity,786-0,113.47%
same,Activity,UACC-62,101.53%
same,Activity,IGROV-1,103.16%
same,Activity,NCI-H322M,123.35%
same,Activity,HCT-15,114.26%
same,Activity,OVCAR-4,128.45%
same,Activity,EKVX,117.01%
same,Activity,LOX IMVI,116.29%
same,Activity,K562,102.25%
same,Activity,UO-31,81.52%
same,Activity,SR,112.11%
same,Activity,OVCAR-3,117.75%
same,Activity,SNB-75,103.79%
same,Activity,SF-295,118.39%
same,Activity,MDA-MB-435,117.42%
same,Activity,SK-MEL-2,112.74%
same,Activity,SN12C,91.77%
same,Activity,MOLT-4,111.67%
same,Activity,ACHN,103.1%
same,Activity,T47D,100.29%
same,Activity,SK-MEL-5,103.51%
same,Activity,NCI/ADR-RES,116.87%
same,Activity,HOP-92,100.37%
same,Activity,OVCAR-8,105.14%
same,Activity,[2],111.76%
same,Activity,TK-10,118.17%
same,Activity,NCI-H226,112.86%
same,Activity,MCF7,102.77%
same,Activity,MDA-MB-231,106.88%
same,Activity,NCI-H23,111.77%
same,Activity,OVCAR-5,116.2%
same,Activity,HCC 2998,120.72%
same,Activity,NCI-H460,117.15%
